# Experiments:
# [1] = tested on: Staphylococcus epidermidis; assay: Antibacterial activity against Staphylococcus epidermidis ATCC 14990 after 16 to 18 hrs by microbroth dilution method; assay type: functional
# Outline: (§1)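 Broth microdilution in Mueller–Hinton broth following CLSI recommendations. Strains came from ATCC or CCUG collections or the authors' clinical isolates. Compounds were dissolved in DMSO as a 100 mg/ml stock and then diluted in culture medium. Inoculum was 5 × 10⁴ CFU/well. MIC was read after 16–18 h incubation at 35–37 °C.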
# Pseudomonas aeruginosa [2] = assay: Antibacterial activity against Pseudomonas aeruginosa ATCC 27853 after 16 to 18 hrs by microbroth dilution method; assay type: functional; outline: as §1
# Bacillus subtilis = assay: Antibacterial activity against Bacillus subtilis ATCC 6633 after 16 to 18 hrs by microbroth dilution method; assay type: functional; outline: as §1
# Klebsiella pneumoniae [3] = assay: Antibacterial activity against Klebsiella pneumoniae ATCC 13833 after 16 to 18 hrs by microbroth dilution method; assay type: functional; outline: as §1
# Escherichia coli = assay: Antibacterial activity against Escherichia coli CCUGT after 16 to 18 hrs by microbroth dilution method; assay type: functional; outline: as §1
# Streptococcus pyogenes = assay: Antibacterial activity against Streptococcus pyogenes ATCC 12344 after 16 to 18 hrs by microbroth dilution method; assay type: functional; outline: as §1
# Aeromonas hydrophila = assay: Antibacterial activity against Aeromonas hydrophila ATCC 7966 after 16 to 18 hrs by microbroth dilution method; assay type: functional; outline: as §1
# Enterococcus faecalis = assay: Antibacterial activity against Enterococcus faecalis ATCC 19433 after 16 to 18 hrs by microbroth dilution method; assay type: functional; outline: as §1
# Acinetobacter baumannii [4] = assay: Antibacterial activity against Acinetobacter baumannii ATCC 17978 after 16 to 18 hrs by microbroth dilution method; assay type: functional; outline: as §1
# [5] = tested on: Elizabethkingia meningoseptica; assay: Antibacterial activity against Elizabethkingia meningoseptica CCUG 4310 after 16 to 18 hrs by microbroth dilution method; assay type: functional; outline: as §1
# [6] = tested on: Achromobacter xylosoxidans; assay: Antibacterial activity against penicillin/expanded-spectrum cephalosporin/carbapenem/aminoglycoside-resistant Achromobacter xylosoxidans AX 22 after 16 to 18 hrs by microbroth dilution method; assay type: functional
# Outline: (§2)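 Broth microdilution MIC per CLSI in Mueller–Hinton broth. Inoculum 5 × 10⁴ CFU/well. Compounds dissolved in DMSO at 100 mg/ml, then diluted in culture medium. Plates incubated 16–18 h at 35–37 °C before reading the MIC. Strains were taken from ATCC or CCUG collections or from the authors' clinical isolate collection.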
# [7] = tested on: Stenotrophomonas maltophilia; assay: Antibacterial activity against penicillin/expanded-spectrum cephalosporin/carbapenem/monobactam/aminoglycoside/trimethoprim/sulfamethoxazole/fosfomycin-resistant Stenotrophomonas maltophilia 634/08 after 16 to 18 hrs by microbroth dilution method; assay type: functional; outline: as §2
# Enterobacter cloacae = assay: Antibacterial activity against penicillin/CEPH/carbapenem/aminoglycoside/fluoroquinolone-resistant Enterobacter cloacae VA-417/02 after 16 to 18 hrs by microbroth dilution method; assay type: functional; outline: as §2
# Pseudomonas aeruginosa [8] = assay: Antibacterial activity against penicillin/expanded-spectrum cephalosporin/carbapenem/monobactam/aminoglycoside/fluoroquinolone-resistant Pseudomonas aeruginosa VR-143/97 after 16 to 18 hrs by microbroth dilution method; assay type: functional; outline: as §2
# Klebsiella pneumoniae [9] = assay: Antibacterial activity against penicillin/expanded-spectrum cephalosporin/carbapenem/aminoglycoside/fluoroquinolone/trimethoprim/sulfamethoxazole-resistant Klebsiella pneumoniae 7023 after 16 to 18 hrs by microbroth dilution method; assay type: functional; outline: as §2
# Pseudomonas aeruginosa [10] = assay: Antibacterial activity against penicillin/expanded-spectrum cephalosporin/carbapenem/aminoglycoside-resistant Pseudomonas aeruginosa 101/1477 after 16 to 18 hrs by microbroth dilution method; assay type: functional; outline: as §2
# Alcaligenes faecalis = assay: Antibacterial activity against expanded-spectrum cephalosporin/carbapenem/monobactam-resistant Alcaligenes faecalis 424/98 after 16 to 18 hrs by microbroth dilution method; assay type: functional; outline: as §2
# Acinetobacter baumannii [11] = assay: Antibacterial activity against penicillin/expanded-spectrum cephalosporin/carbapenem/aztreonam/aminoglycoside/fluoroquinolone/fosfomycin/trimethoprim/sulfamethoxazole-resistant Acinetobacter baumannii AC-54/97 after 16 to 18 hrs by microbroth dilution method; assay type: functional; outline: as §2
# [12] = Apparent permeability of the compound at pH 7.4 after 5 hrs by PAMPA; assay type: physicochemical
# Outline: (§3)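 Parallel artificial membrane permeability assay run at physiological pH 7.4 and at alkaline pH 10.0, the duodenal-like condition, as a gastrointestinal permeability model. Apparent permeability (P_app) is reported in nm/s, together with the percentage of compound retained in the membrane.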
# [13] = Apparent permeability of the compound assessed as membrane retention at pH 10.0 after 5 hrs by PAMPA; assay type: physicochemical; conditions: pH 10, 5 h; outline: as §3
# [14] = Apparent permeability of the compound assessed as membrane retention at pH 7.4 after 5 hrs by PAMPA; assay type: physicochemical; conditions: pH 7.4, 5 h; outline: as §3
# [15] = Apparent permeability of the compound at pH 10.0 after 5 hrs by PAMPA; assay type: physicochemical; outline: as §3
Compound,MIC [1],MIC (Pseudomonas aeruginosa [2]),MIC (Bacillus subtilis),MIC (Klebsiella pneumoniae [3]),MIC (Escherichia coli),MIC (Streptococcus pyogenes),MIC (Aeromonas hydrophila),MIC (Enterococcus faecalis),MIC (Acinetobacter baumannii [4]),MIC [5],other results
N=C(N)NCCCCCCCCNCCCCCCCCNC(=N)NCc1ccccc1.O=C(O)C(F)(F)F.O=C(O)C(F)(F)F.O=C(O)C(F)(F)F,4 µg/mL,64 µg/mL,4 µg/mL,16 µg/mL,8 µg/mL,1 µg/mL,64 µg/mL,16 µg/mL,64 µg/mL,–,–
CCNC(=N)NCCCCCCN1CCCCCCCCNC(=N)NC1=O.O=C(O)C(F)(F)F.O=C(O)C(F)(F)F,32 µg/mL,> 256 µg/mL,64 µg/mL,> 256 µg/mL,> 256 µg/mL,16 µg/mL,> 256 µg/mL,128 µg/mL,> 256 µg/mL,> 256 µg/mL,–
C=C(C)CNC(=N)NCCCCCCCCN1CCCCCCCCNC(=N)NC1=O.O=C(O)C(F)(F)F.O=C(O)C(F)(F)F,0.5 µg/mL,8 µg/mL,0.5 µg/mL,1 µg/mL,0.5 µg/mL,0.5 µg/mL,4 µg/mL,1 µg/mL,8 µg/mL,32 µg/mL,MIC [6]: 8 µg/mL; MIC [7]: 4 µg/mL; MIC (Enterobacter cloacae): 1 µg/mL; MIC (Pseudomonas aeruginosa [8]): 8 µg/mL; MIC (Klebsiella pneumoniae [9]): 1 µg/mL; MIC (Pseudomonas aeruginosa [10]): 8 µg/mL; MIC (Alcaligenes faecalis): 4 µg/mL; MIC (Acinetobacter baumannii [11]): 4 µg/mL
C#CCNC(=N)N(C)CCCCCCCCNCCCCCCCCNC(=N)N.O=C(O)C(F)(F)F.O=C(O)C(F)(F)F.O=C(O)C(F)(F)F,16 µg/mL,32 µg/mL,256 µg/mL,16 µg/mL,> 256 µg/mL,16 µg/mL,> 256 µg/mL,8 µg/mL,256 µg/mL,64 µg/mL,–
C=C(C)CNC(=N)NCCCCCCN1CCCCCCCCNC(=N)NC1=O.O=C(O)C(F)(F)F.O=C(O)C(F)(F)F,16 µg/mL,> 256 µg/mL,16 µg/mL,> 256 µg/mL,256 µg/mL,8 µg/mL,> 256 µg/mL,64 µg/mL,256 µg/mL,> 256 µg/mL,–
C#CCNC(=N)NCCCCCCN1CCCCCCCCNC(=N)NC1=O.O=C(O)C(F)(F)F.O=C(O)C(F)(F)F,32 µg/mL,> 256 µg/mL,64 µg/mL,> 256 µg/mL,> 256 µg/mL,16 µg/mL,> 256 µg/mL,128 µg/mL,> 256 µg/mL,> 256 µg/mL,–
CN(CCCCCCCCNCCCCCCCCNC(=N)N)C(=N)NCc1ccccc1.O=C(O)C(F)(F)F.O=C(O)C(F)(F)F.O=C(O)C(F)(F)F,32 µg/mL,32 µg/mL,> 256 µg/mL,32 µg/mL,> 256 µg/mL,16 µg/mL,256 µg/mL,16 µg/mL,128 µg/mL,64 µg/mL,–
C=CCNC(=N)NCCCCCCCCN1CCCCCCCCNC(=N)NC1=O.O=C(O)C(F)(F)F.O=C(O)C(F)(F)F,16 µg/mL,> 256 µg/mL,1 µg/mL,128 µg/mL,–,4 µg/mL,–,128 µg/mL,64 µg/mL,–,–
O=C(N[C@H](CO)[C@H](O)c1ccc([N+](=O)[O-])cc1)C(Cl)Cl [CHLORAMPHENICOL],–,–,–,–,–,–,–,–,–,–,Papp at 5 h [12]: 0.03 ×10⁻⁶ cm/s; Papp [13]: 0%; Papp [14]: 0%; Papp at 5 h [15]: 0.057 ×10⁻⁶ cm/s
N=C(N)NCCCCCCNCCCCCCNC(=N)NCC1CC1.O=C(O)C(F)(F)F.O=C(O)C(F)(F)F.O=C(O)C(F)(F)F,256 µg/mL,> 256 µg/mL,> 256 µg/mL,256 µg/mL,> 256 µg/mL,32 µg/mL,> 256 µg/mL,16 µg/mL,> 256 µg/mL,> 256 µg/mL,–
C/C=C/CNC(=N)NCCCCCCN1CCCCCCCCNC(=N)NC1=O.O=C(O)C(F)(F)F.O=C(O)C(F)(F)F,16 µg/mL,> 256 µg/mL,16 µg/mL,> 256 µg/mL,256 µg/mL,32 µg/mL,> 256 µg/mL,32 µg/mL,256 µg/mL,256 µg/mL,–
CC(C)=CCNC(=N)NCCCCCCN1CCCCCCCCNC(=N)NC1=O.O=C(O)C(F)(F)F.O=C(O)C(F)(F)F,16 µg/mL,> 256 µg/mL,64 µg/mL,> 256 µg/mL,256 µg/mL,8 µg/mL,> 256 µg/mL,16 µg/mL,256 µg/mL,> 256 µg/mL,–
C#CCNC(=N)NCCCCCCCCNCCCCCCCCNC(=N)N.O=C(O)C(F)(F)F.O=C(O)C(F)(F)F.O=C(O)C(F)(F)F,4 µg/mL,256 µg/mL,4 µg/mL,32 µg/mL,16 µg/mL,2 µg/mL,256 µg/mL,16 µg/mL,128 µg/mL,> 256 µg/mL,–
C=C(C)CNC(=N)NCCCCCCCCNCCCCCCCCNC(=N)N.O=C(O)C(F)(F)F.O=C(O)C(F)(F)F.O=C(O)C(F)(F)F,64 µg/mL,> 256 µg/mL,64 µg/mL,256 µg/mL,128 µg/mL,16 µg/mL,> 256 µg/mL,256 µg/mL,> 256 µg/mL,> 256 µg/mL,–
CO[C@H]1/C=C/O[C@@]2(C)Oc3c(C)c(O)c4c(O)c(c5c(nc6cc(C)ccn65)c4c3C2=O)NC(=O)/C(C)=C\C=C\[C@H](C)[C@H](O)[C@@H](C)[C@@H](O)[C@@H](C)[C@H](OC(C)=O)[C@@H]1C [RIFAXIMIN],–,–,–,–,–,–,–,–,–,–,Papp at 5 h [12]: 0.006 ×10⁻⁶ cm/s; Papp [13]: 0%; Papp [14]: 0%; Papp at 5 h [15]: 0.012 ×10⁻⁶ cm/s
N=C(NCCCCCCCCNCCCCCCCCNC(=N)NCC1CC1)NCC1CC1.O=C(O)C(F)(F)F.O=C(O)C(F)(F)F.O=C(O)C(F)(F)F,> 256 µg/mL,> 256 µg/mL,> 256 µg/mL,> 256 µg/mL,> 256 µg/mL,> 256 µg/mL,> 256 µg/mL,> 256 µg/mL,> 256 µg/mL,> 256 µg/mL,–
C/C=C/CNC(=N)NCCCCCCCCN1CCCCCCCCNC(=N)NC1=O.O=C(O)C(F)(F)F.O=C(O)C(F)(F)F,4 µg/mL,256 µg/mL,4 µg/mL,32 µg/mL,64 µg/mL,2 µg/mL,64 µg/mL,8 µg/mL,32 µg/mL,128 µg/mL,–
N=C(NCCCCCCCCN1CCCCCCCCNC(=N)NC1=O)NCC1CCC1.O=C(O)C(F)(F)F.O=C(O)C(F)(F)F,4 µg/mL,> 256 µg/mL,4 µg/mL,32 µg/mL,64 µg/mL,2 µg/mL,64 µg/mL,8 µg/mL,32 µg/mL,256 µg/mL,–
CN(CCCCCCCCNCCCCCCCCNC(=N)N)C(=N)NCC1CC1.O=C(O)C(F)(F)F.O=C(O)C(F)(F)F.O=C(O)C(F)(F)F,8 µg/mL,8 µg/mL,256 µg/mL,8 µg/mL,> 256 µg/mL,8 µg/mL,> 256 µg/mL,4 µg/mL,256 µg/mL,32 µg/mL,–
N=C(NCCCCCCCCN1CCCCCCCCNC(=N)NC1=O)NCC1CC1.O=C(O)C(F)(F)F.O=C(O)C(F)(F)F,8 µg/mL,> 256 µg/mL,4 µg/mL,128 µg/mL,–,32 µg/mL,–,32 µg/mL,64 µg/mL,–,–

# Reference: ChEMBL document CHEMBL3352312, “Synthesis of linear and cyclic guazatine derivatives endowed with antibacterial activity” (Bioorg Med Chem Lett, 2014)
